Assay outcomes (PubChem)
Compounds with a hit are over-represented: about 2.1% of the library has one in this group of screens.
CFTR F508del cor – CFTR F508del correction in bronchial cells | CFBE cells, YFP halide quenching; stimulated with forskolin plus potentiator P3; % fluorescence drop versus neutral controls | activity (quench increase), % at 7.58 µM | hit rate 0.36% among 350,000;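 active = mean added fluorescence quench of at least 8% versus neutral control, with both replicates also reaching 8%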;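 also: cells transiently co-express mutant CFTR-F508del with the halide-sensitive YFP; corrector assay measuring rescue of mutant channel to the surface after 24 h compound exposure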
MC4R antagonist – human MC4R antagonism in cAMP assay; P32245; MC4R-expressing cells, MTII-stimulated cAMP, LANCE TR-FRET; inhibition, % at 6.5 µM; hit rate 0.48% among 360,000; AID 540295;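 active = inhibition above its plate's cutoff, the mean of tested wells on that plate plus 3 SD, cut at about 29% in these data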;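 also: 0% = Melanotan II alone and 100% = Melanotan II plus saturating MCL0020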
Target sequence (P32245 whole entry, looked up): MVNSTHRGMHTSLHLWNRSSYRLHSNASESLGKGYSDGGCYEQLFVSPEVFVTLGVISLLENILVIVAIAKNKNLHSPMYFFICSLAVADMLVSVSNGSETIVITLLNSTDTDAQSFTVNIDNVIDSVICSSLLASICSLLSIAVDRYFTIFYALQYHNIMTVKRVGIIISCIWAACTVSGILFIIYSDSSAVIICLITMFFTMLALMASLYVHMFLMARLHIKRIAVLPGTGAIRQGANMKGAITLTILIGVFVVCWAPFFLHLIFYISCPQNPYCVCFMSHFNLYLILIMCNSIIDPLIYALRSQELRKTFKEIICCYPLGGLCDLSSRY
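Assay system: U2OS-MC4R stable cell line; Also added: Melanotan II; Technique: Eu-cAMP/anti-cAMP TR-FRET, emission 671 nm; Times: 30-min compound, 1-h challenge, 1-h detection, room temperature.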
MC4R barr agon – activates human MC4R beta-arrestin recruitment; P32245; U2OS MC4R beta-arrestin complementation, luminescence; percent of melanotan II response, DMSO zero; hit rate 0.98% among 360,000; activation, % at 8.9 µM; AID 540308;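 active = activation above a per-plate cutoff, the mean activation of sample wells on that plate plus 3 SD, cut at about 8% in these data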
SMARCA2 act – SMARCA2 function activation, primary screen; activation, % at 9.1 µM; MG213 cells, MMTV-luciferase reporter, dexamethasone, overnight; hit rate 1% among 370,000; in the data active = activation above about 7.8%;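 also: 0% = vehicle wells and 100% = reference activator wells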
SMARCA2 conf – SMARCA2 activation, confirmation screen; hit rate 30% among 3,500; activation, % at 9.1 µM; shares compounds with SMARCA2 act; MG213 cells, MMTV-luciferase with dexamethasone, luminescence, overnight; MG213 cells expressing E1A, Rb sequestered; DMSO wells 0%, reference activator 100%; AID 652260;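 active = activation above its plate's cutoff, the mean activation of tested wells plus 3 SD, cut at about 7.9% in these data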
VP16 Luc act – activates GAL4-VP16 luciferase, flagging SMARCA2 activator hits; shares compounds with SMARCA2 act; HEK293 GAL4-VP16 pG5luc reporter, luciferase luminescence; scaled: DMSO wells 0%, SAHA wells 100%; activation, % at 9.1 µM; hit rate 41% among 3,500; AID 686939;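 active = activation above the solvent-only control well mean plus 3 SD, averaged across control plates, cut at about 5.2% in these data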
* = called active by the depositor; nt = not tested or not shown.

SMILES	CFTR F508del cor	MC4R antagonist	MC4R barr agon	SMARCA2 act	SMARCA2 conf	VP16 Luc act
CS(=O)(=O)Nc1ccc2c(c1)[C@H]1C[C@@H](CC(=O)NCc3ccc(Cl)cc3)O[C@H](CO)[C@H]1O2	2.6	nt	nt	nt	nt	nt
C[C@@H]1CN([C@@H](C)CO)C(=O)c2cc(NS(=O)(=O)c3cccs3)ccc2O[C@@H]1CN(C)Cc1ccc(-c2ccccc2)cc1	-0.9	nt	nt	nt	nt	nt
C=CC[C@]1(C(=O)N2CCOCC2)COC(c2ccc(OCCCO)cc2)=N1	-1.7	nt	nt	nt	nt	nt
COc1ccc(-c2ccc(SCC(=O)N3c4ccccc4CC3C)nn2)cc1OC (configuration not stated)	nt	7.8	0.1	13.2*	1.9	4.1
CCN1CC(=O)N2[C@H](CO)[C@H](c3ccc(Br)cc3)[C@@H]2C1	1.1	nt	nt	nt	nt	nt
CCOc1ccc2nc(/N=C/c3c(C)[nH]n(-c4ccc(C)cc4)c3=O)sc2c1	-2.5	0.6	-0.1	10.7*	2.3	6.5*
Cc1ccc2c(ccc[n+]2CC(=O)c2ccccc2)c1	nt	-8.3	1.6	11.7*	-4.1	-0.1
Cn1c(N)c(C(=O)COC(=O)c2ccc(Cl)c(S(=O)(=O)N3CCCCC3)c2)c(=O)n(C)c1=O	nt	2.5	-2.2	11.6*	-0.7	-1.5
Oc1cccc(C(=S)N2CCN(Cc3ccccc3)CC2)c1	nt	-1.9	-1.8	-1.5	nt	nt
O=c1[nH]sc2ccccc12	-6.3	-2.0	-2.6	8.9*	-0.2	1.8
CCOC(=O)c1cccc(-c2c(-c3ccccc3)ncc3cc(OC)c(OC)cc23)c1	2.7	-2.9	-0.8	11.5*	10.9*	5.8*
Cc1ccc(-n2nc(-c3ccc(N)cc3)cc2N)cc1	-3.0	0.3	0.0	1.9	nt	nt
COc1ccccc1N1CCN(C(=O)C2CCN(S(=O)(=O)c3ccc(F)cc3)CC2)CC1	nt	7.9	-1.1	8.8*	1.4	0.1
O=C(Nc1ccccc1)Nc1nc2ncccn2c1-c1ccc(F)cc1	nt	nt	nt	14.1*	3.6	4.4
CCN(CC)CCNC(=O)Cc1c(C(=O)O)n(C)c2ccccc12	nt	-1.3	-1.4	9.5*	-1.0	-0.1
Cc1noc(C)c1NC(=O)N(C)C[C@H]1Oc2ccc(NS(=O)(=O)c3ccc(Cl)cc3)cc2CC(=O)N([C@@H](C)CO)C[C@H]1C	-1.5	nt	nt	nt	nt	nt
CCn1c(COc2ccc(Cl)cc2)nnc1SCC(=O)Nc1ccc2c(c1)OCCO2	nt	13.8	-0.1	-0.1	nt	nt
O=C(/C=C/c1ccccc1)Nc1cccc(C(=O)NC2CC2)c1	-2.7	5.1	-1.2	12.5*	0.8	6.7*
Cc1noc(C)c1NC(=O)N(C)C[C@H]1Oc2ccc(NC(=O)Nc3ccc(C(F)(F)F)cc3)cc2C(=O)N([C@@H](C)CO)C[C@@H]1C	-1.4	nt	nt	nt	nt	nt
c1ccc(C2Nc3ccccc3-c3nc4ccccc4n32)cc1 (configuration not stated)	nt	-1.1	-0.6	3.7	nt	nt
C/C(CC(=O)Nc1ccc(F)cc1)=N\NC(=O)c1ccccn1	-1.4	11.7	-3.4	9.2*	-3.1	4.9
Cc1nc2c(ccc3nc(NC(=O)Cc4ccccc4)sc32)s1	2.7	10.6	-0.6	10.5*	6.9	4.0
COc1ccc(/C=N/Nc2cc(C)nc3ccccc23)cc1	-1.2	0.6	1.7	6.9	nt	nt
C/C(=N\NC(=O)c1ccc(F)cc1)c1ccccn1	-8.6	0.2	-4.8	9.6*	-12.0	-2.7
C=CC[C@H](CC(=O)N(CCO)Cc1ccccc1)C(=O)N[C@H](COC(=O)[C@@H](CC=C)Cc1ccc(F)cc1)Cc1c[nH]c2ccccc12	-0.7	22.5	0.4	-1.1	nt	nt
SMILES	CFTR F508del cor	MC4R antagonist	MC4R barr agon	SMARCA2 act	SMARCA2 conf	VP16 Luc act
c1ccc(C2Nc3ccccc3-c3nc4ccccc4n32)nc1 (configuration not stated)	nt	-2.8	-2.3	10.1*	1.3	1.0
COc1ccc(S(=O)(=O)Nc2ccc3c(c2)C(=O)N([C@H](C)CO)C[C@@H](C)[C@@H](CN(C)Cc2ccc(Oc4ccccc4)cc2)O3)cc1	6.6	nt	nt	nt	nt	nt
COc1ccc(-c2cn(CC[C@H]3CC[C@H](NS(=O)(=O)c4ccccc4C)[C@@H](CO)O3)nn2)cc1	-0.4	nt	nt	nt	nt	nt
O=C(C[C@@H]1C=C[C@@H](NC(=O)C2CCC2)[C@@H](CO)O1)Nc1nccs1	-0.3	nt	nt	nt	nt	nt
Cc1ccc(S(=O)(=O)Nc2nc(C)cc(NCCN)n2)cc1	-2.5	-0.8	-1.1	-4.2	nt	nt
COCCNC(=O)C[C@H]1C[C@@H]2c3cc(NC(=O)C4CCC4)ccc3O[C@@H]2[C@H](CO)O1	0.2	nt	nt	nt	nt	nt
O=C(C1CCC1)N1CC(=O)N2[C@H](CO)[C@H](c3ccc(-c4ccccc4F)cc3)[C@@H]2C1	-2.1	nt	nt	nt	nt	nt
O=C(c1ccncc1)N1CC2(C1)[C@H](c1ccccc1)[C@@H](CO)N2CC1CCCC1	-1.9	nt	nt	nt	nt	nt
C/C(=N\Nc1ccc(Cl)c(C(=O)O)c1)c1ccccn1	0.3	8.4	-1.2	13.2*	3.1	2.7
O=C(CSc1nnnn1C1CCCC1)c1ccc2c(c1)OCCO2	nt	11.8	0.8	8.3*	4.3	5.4*
Cn1nc2sc3ccccc3n2c(=O)c1=O	2.2	4.7	-1.8	-4.7	nt	nt
O=S1(=O)CC(N2CCN(CCO)CC2)CN1Cc1ccc(F)cc1 (configuration not stated)	-1.9	nt	nt	8.1*	-4.2	-0.6
CN(Cc1ccccc1)C(=O)c1cc(-c2ccc(Br)cc2)on1	0.4	1.5	-2.7	8.1*	2.5	5.3*
COc1ccc(-c2csc3nc(C)n(-n4cccc4)c(=O)c23)cc1OC	1.1	1.9	0.6	9.1*	-1.8	1.9
COc1ccc(C(=O)O/N=C(\N)c2ccccc2)cc1	-0.4	11.8	-0.2	0.7	nt	nt
Cc1ccc2nc(-c3cccc(Br)c3)c(Cc3ccsc3)n2c1	-0.3	nt	nt	9.5*	9.7*	8.9*
O=C1SC(Cc2ccccc2)C(=O)N1c1ccccc1 (configuration not stated)	1.5	-0.7	-1.9	8.3*	-4.4	0.0
COc1ccccc1OCC(=O)Nc1sc2c(c1C(N)=O)CCC2	2.9	-10.1	-0.8	0.0	nt	nt
CCN(CC)CCCNc1nc2ccccc2c2[nH]c3ccc(OC)cc3c12	16.8*	-2.6	0.6	53.9*	-15.1	-0.6
Cn1cnc(S(=O)(=O)N2CCCCN3[C@H](CO)[C@@H](c4ccc(C5=CCCC5)cc4)[C@H]3C2)c1	2.5	nt	nt	nt	nt	nt
Cc1ccc2nc(-c3ccc(F)cc3)c(Cc3cccc(F)c3)n2c1	1.9	nt	nt	8.6*	2.8	1.4
C[C@H](CO)N1C[C@H](C)[C@@H](CN(C)C(=O)Nc2ccc(C(F)(F)F)cc2)Oc2ccc(NS(=O)(=O)c3ccc(F)cc3)cc2CC1=O	0.3	nt	nt	nt	nt	nt
Cc1noc(C)c1NC(=O)N(C)C[C@H]1Oc2cc(C#CCC3CCCC3)ccc2S(=O)(=O)N([C@H](C)CO)C[C@H]1C	3.6	nt	nt	nt	nt	nt
C[C@@H]1CN([C@@H](C)CO)C(=O)c2cc(NS(=O)(=O)c3cccs3)ccc2O[C@@H](C)CCCCO[C@H]1CN(C)C(=O)Cc1ccccc1	-2.1	nt	nt	nt	nt	nt
